This passage reports CC50, EC50 and Activity results from ChEMBL document CHEMBL1144182, “Antimicrobial and cytotoxic arylazoenamines. Part III: antiviral activity of selected classes of arylazoenamines” (Bioorg Med Chem, 2008).

SMILES strings stand for the structures. Activity calls are given as the source filed them. How the calls were made is not given here.

A short description of data set [1]: Cytotoxicity against mock-infected human MT4 cells assessed as reduction in cell viability after 96 hrs by MTT assay. The format is cell-based. The procedure, abridged:
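Exponentially growing MT-4 cells seeded at 1 × 10^5 cells/mL in RPMI-1640 with 10% FCS, penicillin and streptomycin, with or without serial compound dilutions. Incubated at 37 °C, 5% CO2; viability read by MTT after 96 h. CC50 is the concentration reducing mock-infected cell viability by 50%.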
In general terms: Formazan colour is commonly taken as a measure of viable cells.

Data set [2] in a line: Cytotoxicity against mock-infected MDBK cells assessed as reduction in cell viability after 96 hrs by MTT assay. The class given is cell-based, Bos taurus. The conditions noted are these: cattle. The procedure, abridged:
(§1)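 Cytotoxicity run in parallel with the antiviral assays. MDBK seeded at 6 × 10^5 and BHK at 1 × 10^6 cells/mL in maintenance medium with or without serial compound dilutions. Incubated 48–96 h at 37 °C, 5% CO2, then viability read by MTT. CC50 is the concentration reducing mock-infected cell viability by 50%.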

Data set [3] has as its system Bovine viral diarrhea virus 1. The experiment in a line: Antiviral activity against BVDV infected in MDBK cells assessed as protection against virus-induced cytopathogenicity after 4 days by MTT assay. The format is functional, organism-based. The conditions noted are these: Bovine viral diarrhea virus isolates and strains, 96 h. In outline: (§2)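 MDBK (BVDV) or BHK-21 (YFV) cells were seeded at 3 × 10^4 or 5 × 10^4 cells/well respectively and grown overnight to confluent monolayers at 37 °C in 5% CO2. Monolayers were infected at m.o.i. 0.01 in serum-free medium. After 1 h, MEM Earle's with 1% FCS was added, with or without serial compound dilutions. After 3–4 days at 37 °C, viability was read by MTT. EC50 was taken as 50% protection from virus-induced cytopathogenicity.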

Data set [4] in a line: Cytotoxicity against mock-infected BHK cells assessed as reduction in cell viability after 96 hrs by MTT assay. The format is cell-based, Mesocricetus auratus. The conditions noted are these: hamster. The procedure, abridged:
as §1

The test system of another data set is Yellow fever virus. The experiment in a line: Antiviral activity against YFV infected in BHK21 cells assessed as protection against virus-induced cytopathogenicity after 4 days by MTT assay. The conditions noted are these: BHK-21, 96 h. The format is functional, organism-based. The procedure, abridged: as §2
A general note: Cytopathic effects are the visible damage that an infection or toxin causes in cultured cells.

A short description of data set [5]: Cytotoxicity against mock-infected african green monkey Vero76 cells assessed as reduction in cell viability after 96 hrs by MTT assay. The class given is cell-based, Vero. The conditions noted are these: chlorocebus sabaeus.
Another data set relates to Coxsackievirus B2. Nature of the data set: Antiviral activity against CVB2 infected in Vero76 cells assessed as reduction in virus plaque formation after 4 days by MTT assay. The class given is functional, organism-based. The conditions noted are these: Enterovirus B, Vero 76, 96 h.
Data set [6] deals with Respiratory syncytial virus. Nature of the data set: Antiviral activity against RSV infected in Vero76 cells assessed as reduction in virus plaque formation after 4 days by MTT assay. The conditions noted are these: human respiratory syncytial virus, Vero 76, 96 h. The class given is functional, organism-based.
In a further data set the test system is Poliovirus 1. The experiment in a line: Antiviral activity against Sb1 virus infected in Vero76 cells assessed as reduction in virus plaque formation after 4 days by MTT assay. The conditions noted are these: Enterovirus C, Sabin, Vero 76, 96 h. The format is functional, organism-based.
Data set [7] concerns Human immunodeficiency virus 1. Nature of the data set: Antiviral activity against HIV1 infected in MT4 cells assessed as virus-induced cytopathogenicity after 4 days. The format is functional, organism-based.
The next data set has as its system Vaccinia virus. The experiment in a line: Antiviral activity against VV infected in Vero76 cells assessed as reduction in virus plaque formation after 4 days by MTT assay. The format is functional, organism-based. The conditions noted are these: Orthopoxvirus vaccinia; Vero 76.
The subject of data set [8] is Vesicular stomatitis virus. Nature of the data set: Antiviral activity against VSV infected in Vero76 cells assessed as reduction in virus plaque formation after 4 days by MTT assay. The format is functional, organism-based. The conditions noted are these: Vero 76.

Usually CC50 stands for the concentration that lowers cell viability or growth by half. The EC50 is the midpoint of the concentration-response curve. As for `Brc1cccc(/N=N\C2=C3CCCCN3CCC2)c1`, the CC50 at 96 h is 9 µM in data set [1], 10 µM in data set [2], 49 µM in data set [4] and above 100 µM in data set [5]. Also, the EC50 in [3] is above 10 µM; in the data set on Yellow fever virus it was above 49 µM; in the data set with Coxsackievirus B2, 18 µM; in data set [6], above 100 µM; in the data set with Poliovirus 1, above 100 µM. Besides, the result (in data set [7]; in the data set with Vaccinia virus; in data set [8]) was inactive.
With `CN1C=C(/N=N/c2ccc([N+](=O)[O-])cc2)CCC1`, the CC50 at 96 h was above 100 µM in data set [1], 62 µM in data set [2], above 100 µM in data set [4] and above 100 µM in data set [5]. The EC50 in [3] was 11 µM; with Yellow fever virus, above 100 µM; in the data set with Coxsackievirus B2 it was above 100 µM; in [6] it was above 100 µM; with Poliovirus 1, above 100 µM. For the same molecule, the outcome (in [7]; in the data set on Vaccinia virus; in data set [8]) was inactive.
Turning to `FC(F)(F)c1cc(/N=N/C=C2\CCCN2Cc2ccccc2)ccc1Cl`, the CC50 at 96 h in data set [1] worked out at 20 µM; in data set [2] it was 14 µM; in data set [4], 22 µM; in data set [5] it was 80 µM. For the same molecule, the EC50 is above 14 µM in data set [3]; above 22 µM in the data set on Yellow fever virus; 30 µM with Coxsackievirus B2; above 80 µM in data set [6]; above 80 µM with Poliovirus 1. The outcome (in [7]; in the data set with Vaccinia virus; in data set [8]) was inactive.
On to `Clc1ccccc1/N=N\C1=C2CCCCN2CCC1`, for which the CC50 at 96 h was 78 µM in data set [1], above 100 µM in data set [2], 93 µM in [4] and above 100 µM in [5]. Further, the EC50 in [3] is above 100 µM; in the data set with Yellow fever virus, above 93 µM; in the data set with Coxsackievirus B2 it was 32 µM; in data set [6], 60 µM; in the data set with Poliovirus 1, above 100 µM. The outcome (in [7]; with Vaccinia virus; in [8]) was inactive.
Consider `CN1C=C(/N=N/c2ccc(Cl)c([N+](=O)[O-])c2)CCC1`, for which the CC50 at 96 h in [1] was 71 µM; in data set [2], 61 µM; in [4], above 100 µM; in data set [5] it was above 100 µM. Further, the EC50 in data set [3] was above 61 µM; with Yellow fever virus it was above 100 µM; in the data set on Coxsackievirus B2 it was above 100 µM; in data set [6], above 100 µM; in the data set on Poliovirus 1, above 100 µM. Further, the result (in data set [7]; with Vaccinia virus; in data set [8]) was inactive.
For the molecule `COc1ccc(/N=N/C=C2\CCCN2C)cc1`, the CC50 at 96 h in [1] is above 100 µM; in data set [2] it was 67 µM; in data set [4], 77 µM; in data set [5] it was 100 µM. In addition, the EC50 in data set [3] is 18 µM; in the data set with Yellow fever virus, above 77 µM; with Coxsackievirus B2, 5 µM; in [6], above 100 µM; in the data set with Poliovirus 1, above 100 µM. The outcome (in [7]; in the data set on Vaccinia virus; in [8]) was inactive.
Consider `FC(F)(F)c1cccc(N2CCN(/C=C/N=N/c3ccccc3)CC2)c1`, for which the CC50 at 96 h in data set [1] is 30 µM; in data set [2], 9 µM; in data set [4], 43 µM; in data set [5] it was 11 µM. The EC50 in [3] was above 9 µM; in the data set with Yellow fever virus, 9 µM; in the data set on Coxsackievirus B2, above 11 µM; in [6], 4 µM; with Poliovirus 1 it was above 11 µM. Besides, the outcome (in data set [7]; with Vaccinia virus; in [8]) was inactive.
As to `CN1C=C(/N=N/c2ccc(F)cc2)CCC1`, the CC50 at 96 h was at least 100 µM in data set [1], 48 µM in data set [2], 90 µM in data set [4] and 77 µM in [5]. Moreover, the EC50 is above 48 µM in [3]; above 90 µM in the data set with Yellow fever virus; 53 µM in the data set on Coxsackievirus B2; 30 µM in data set [6]; above 77 µM in the data set on Poliovirus 1. In addition, the outcome (in data set [7]; in the data set on Vaccinia virus; in data set [8]) was inactive.
In the case of `O=[N+]([O-])c1cc(/N=N\C2=C3CCCCN3CCC2)ccc1Cl`, the CC50 at 96 h in [1] was determined as 33 µM; in [2], 18 µM; in [4] it was 10 µM; in data set [5], 100 µM. The EC50 was 18 µM in [3]; above 10 µM in the data set on Yellow fever virus; 51 µM in the data set on Coxsackievirus B2; 75 µM in data set [6]; above 100 µM in the data set on Poliovirus 1. Further, the outcome (in data set [7]; with Vaccinia virus; in data set [8]) was inactive.
In the case of `Clc1ccc(/N=N/C=C/N2CCCC2)cc1`, the CC50 at 96 h in data set [1] was 61 µM; in [2], 30 µM; in data set [4], above 100 µM; in data set [5] it was 22 µM. For the same molecule, the EC50 in data set [3] was above 30 µM; in the data set with Yellow fever virus, 46 µM; in the data set with Coxsackievirus B2, 4 µM; in data set [6], above 22 µM; in the data set with Poliovirus 1 it was above 22 µM. The outcome (in [7]; with Vaccinia virus; in data set [8]) was inactive.
`CN1C=C(/N=N/c2ccccc2Cl)CCC1`: the CC50 at 96 h in data set [1], in data set [2], in data set [4] and in data set [5] was above 100 µM each time. Further, the EC50 in data set [3] was 100 µM; with Yellow fever virus, above 100 µM; in the data set on Coxsackievirus B2, above 100 µM; in data set [6], above 100 µM; in the data set with Poliovirus 1, 8 µM. In addition, the result (in [7]; in the data set on Vaccinia virus; in data set [8]) was inactive.
Turning to `Clc1ccc(N2CCN(/C=C/N=N/c3ccccc3)CC2)cc1`, the CC50 at 96 h in [1] was 21 µM; in [2] it was 7.5 µM; in data set [4], 29 µM; in data set [5], 45 µM. The EC50 was above 7.5 µM in [3]; 7.5 µM with Yellow fever virus; 7 µM with Coxsackievirus B2; 7 µM in data set [6]; above 45 µM with Poliovirus 1. Moreover, the result (in [7]; in the data set with Vaccinia virus; in data set [8]) was inactive.
Turning to `c1ccc2c(/N=N\C3=C4CCCN4CCC3)cccc2c1`, the CC50 at 96 h came to 18 µM in [1], 91 µM in [2], 51 µM in data set [4] and 90 µM in [5]. The EC50 in data set [3] is 3.5 µM; in the data set with Yellow fever virus, above 51 µM; with Coxsackievirus B2, 44 µM; in [6], above 90 µM; with Poliovirus 1, above 90 µM. Moreover, the result (in data set [7]; with Vaccinia virus; in data set [8]) was inactive.
Turning to `Clc1ccc(/N=N/C=C2\CCCN2Cc2ccccc2)cc1`, the CC50 at 96 h in data set [1] stood at 17 µM; in [2], 18 µM; in data set [4], 20 µM; in data set [5], 70 µM. The EC50 in data set [3] was above 18 µM; with Yellow fever virus, above 20 µM; in the data set on Coxsackievirus B2 it was 23 µM; in [6], above 70 µM; in the data set on Poliovirus 1 it was above 70 µM. The outcome (in data set [7]; in the data set with Vaccinia virus; in data set [8]) was inactive.
As for `C(=C\N1CCN(c2ccccc2)CC1)/N=N/c1ccccc1`, the CC50 at 96 h in data set [1] was found to be 15 µM; in data set [2] it was 5 µM; in data set [4], 60 µM; in [5] it was 50 µM. The EC50 in data set [3] is above 5 µM; with Yellow fever virus, 42 µM; in the data set on Coxsackievirus B2, 5 µM; in data set [6], 11 µM; in the data set on Poliovirus 1, above 50 µM. Also, the result (in data set [7]; in the data set with Vaccinia virus; in data set [8]) was inactive.
